Experimental data from ChEMBL document CHEMBL3853323, “Small Antimicrobial Agents Based on Acylated Reduced Amide Scaffold” (J Med Chem, 2016).
In brackets after ≈: the same amount, converted by molar mass. Activity calls are given as the source filed them. The rule behind the calls is not given here.

Key:
[1] = test system: Escherichia coli; experiment: Antibacterial activity against Escherichia coli ATCC 25922 after 16 to 20 hrs by two fold serial dilution method; type: functional
Method in brief: (§1)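 MIC as lowest concentration giving complete inhibition of growth after 20 h; at least three independent experiments, each in duplicate.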

[2] = test system: Pseudomonas aeruginosa; experiment: Antibacterial activity against Pseudomonas aeruginosa ATCC 27853 after 16 to 20 hrs by two fold serial dilution method; type: functional; method in brief: as §1
[3] = test system: Klebsiella pneumoniae; experiment: Antibacterial activity against Klebsiella pneumoniae ATCC 13383 after 16 to 20 hrs by two fold serial dilution method; type: functional; method in brief: as §1
[4] = test system: Staphylococcus aureus; experiment: Antibacterial activity against methicillin-resistant Staphylococcus aureus ATCC 33591 after 16 to 20 hrs by two fold serial dilution method; type: functional
Method in brief: (§2)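 Broth MIC: the lowest concentration giving complete growth inhibition after 20 h. Run at least three times, in duplicate each time.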

[5] = test system: Staphylococcus epidermidis; experiment: Antibacterial activity against methicillin-resistant Staphylococcus epidermidis RP62A after 16 to 20 hrs by two fold serial dilution method; type: functional; method in brief: as §2
[6] = test system: Enterococcus faecalis; experiment: Antibacterial activity against vancomycin resistant Enterococcus faecalis ATCC 700802 after 16 to 20 hrs by two fold serial dilution method; type: functional; method in brief: as §2
[7] = Hemolytic activity in human RBC after 1 hr; type: ADME, cell-based, Erythrocyte; details: human red blood cells
Method in brief: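 Fresh K2EDTA human RBCs, PBS-washed, as 5% v/v suspension mixed 1:1 with compound dilutions, 37 °C for 1 h. Supernatant after centrifugation diluted in PBS, A540 read. % hemolysis relative to 2% Triton X-100 (positive) and PBS (negative). At least three runs, each in duplicate.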

[8] = Cytotoxicity against human HK2 cells assessed as cell viability at 25 ug/ml after 24 hrs by MTT assay; type: toxicity, cell-based; details: hk-2, 24 h
Method in brief: (§3)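 Cells seeded at 5×10^4 per well and left 12 h, then exposed 24 h to compound at 100, 50, 25, 12.5 or 6.25 μg/mL diluted in medium. Medium replaced, MTT added for 4 h, solubilized 12 h at 37 °C, A550 read; viability % = (A − Ablank)/(Acontrol − Ablank) × 100. Run at least three times.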

[9] = Cytotoxicity against human K562 cells assessed as cell viability at 25 ug/ml after 24 hrs by MTT assay; type: toxicity, cell-based; details: k562, 24 h; method in brief: as §3
[10] = test system: Staphylococcus aureus; experiment: Bactericidal activity against methicillin-resistant Staphylococcus aureus ATCC 33591 assessed as disruption of bacterial membrane at 25 ug/ml after 2 hrs by DAPI staining based fluorescence microscopy; type: functional
Method in brief: (§4)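 Mid-log MRSA was exposed to compound at 37 °C for 2 h, pelleted and washed three times in PBS. Cells were stained sequentially with PI (5 µg/mL) and DAPI (10 µg/mL), 15 min each on ice in the dark. Imaged with a 100× oil objective; DAPI channel 460 nm, PI channel 620 nm.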

[11] = test system: Staphylococcus aureus; experiment: Bactericidal activity against methicillin-resistant Staphylococcus aureus ATCC 33591 assessed as disruption of bacterial membrane at 25 ug/ml after 2 hrs by propidium iodide staining based fluorescence microscopy; type: functional; method in brief: as §4
[12] = test system: Staphylococcus aureus; experiment: Bactericidal activity against methicillin-resistant Staphylococcus aureus ATCC 33591 for 10 mins to 2 hrs by time kill assay; type: functional
Method in brief: (§5)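 MRSA grown to mid-log in TSB was diluted to 10^6 CFU/mL. […] Samples were diluted 10^2–10^4-fold and plated on TSB agar. CFU were counted after overnight incubation at 37 °C and plotted against time.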

[13] = test system: Staphylococcus aureus; experiment: Bactericidal activity against methicillin-resistant Staphylococcus aureus ATCC 33591 at 25 to 50 ug/ml for 10 mins to 2 hrs by time kill assay; type: functional; method in brief: as §5
[14] = test system: Staphylococcus aureus; experiment: Antibacterial activity against methicillin-resistant Staphylococcus aureus ATCC 33591 at 0.5 times MIC after 14 passages; type: functional
Method in brief: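 Resistance passaging: the starting MIC was measured as in the MIC assay. Bacteria from the 1/2 MIC well seeded the next day's assay. Repeated daily for 14 passages.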

[15] = Cytotoxicity against human HK2 cells assessed as cell viability after 24 hrs by MTT assay; type: toxicity, cell-based, HK-2; method in brief: as §3
[16] = Cytotoxicity against human K562 cells assessed as cell viability after 24 hrs by MTT assay; type: toxicity, cell-based; method in brief: as §3

SMILES	MIC [1] [µg/mL]	MIC [2] [µg/mL]	MIC [3] [µg/mL]	MIC [4] [µg/mL]	MIC [5] [µg/mL]	MIC [6] [µg/mL]	HC50 at 1 h [7] [µg/mL]	Activity [8]	Activity [9]	Activity [10]	Activity [11]	Activity [12]	Activity [13]	Activity [14]	IC50 at 24 h [15] [µg/mL]	IC50 at 24 h [16] [µg/mL]
CCCCCCCCCC(=O)N[C@@H](Cc1c[nH]c2ccccc12)C(=O)N[C@@H](CC(N)=O)C(=O)N[C@@H](CC(=O)O)C(=O)N[C@@H]1C(=O)NCC(=O)N[C@@H](CCCN)C(=O)N[C@@H](CC(=O)O)C(=O)N[C@H](C)C(=O)N[C@@H](CC(=O)O)C(=O)NCC(=O)N[C@H](CO)C(=O)N[C@@H]([C@H](C)CC(=O)O)C(=O)N[C@@H](CC(=O)c2ccccc2N)C(=O)O[C@@H]1C [DAPTOMYCIN]	> 50	> 50	> 50	0.5 (≈ 0.309 µM)	0.5 (≈ 0.309 µM)	1 (≈ 0.617 µM)	–	–	–	–	–	–	–	–	–	–
NCCCC[C@@H](CN(CC(=O)NCc1cccc2ccccc12)C(=O)CCCN)NC(=O)c1ccc2ccccc2c1	> 50	> 50	> 50	25 (≈ 44 µM)	25 (≈ 44 µM)	25 (≈ 44 µM)	–	–	–	–	–	–	–	–	–	–
NCCCC[C@H](N)C(=O)N[C@@H](Cc1ccccc1)CN(CC(=O)NCc1cccc2ccccc12)C(=O)c1ccc2ccccc2c1	25 (≈ 39.7 µM)	12.5 (≈ 19.8 µM)	25 (≈ 39.7 µM)	25 (≈ 39.7 µM)	12.5 (≈ 19.8 µM)	25 (≈ 39.7 µM)	290	Non-Toxic	Non-Toxic	–	–	–	–	–	–	–
NCCCC[C@H](N)C(=O)N[C@@H](Cc1ccccc1)CN(CC(=O)NCc1ccc(C(F)(F)F)cc1)C(=O)CC12CC3CC(CC(C3)C1)C2	6.25 (≈ 9.33 µM)	12.5 (≈ 18.7 µM)	6.25 (≈ 9.33 µM)	6.25 (≈ 9.33 µM)	3.12 (≈ 4.66 µM)	6.25 (≈ 9.33 µM)	200	Non-Toxic	Non-Toxic	–	–	–	–	–	–	–
NCCCC[C@H](NC(=O)[C@@H](N)CCCCN)C(=O)N[C@@H](Cc1ccccc1)CN(CC(=O)NCC12CC3CC(CC(C3)C1)C2)C(=O)CC12CC3CC(CC(C3)C1)C2	6.25 (≈ 7.93 µM)	6.25 (≈ 7.93 µM)	> 25	1.56 (≈ 1.98 µM)	3.12 (≈ 3.96 µM)	6.25 (≈ 7.93 µM)	280	Non-Toxic	Non-Toxic	Active	Active	Dose-dependent effect	Active	Active	–	–
N=C(N)NCCC[C@H](N)C(=O)N[C@@H](Cc1ccccc1)CN(CC(=O)NCc1cccc2ccccc12)C(=O)c1ccc2ccccc2c1	50 (≈ 76 µM)	25 (≈ 38 µM)	25 (≈ 38 µM)	25 (≈ 38 µM)	12.5 (≈ 19 µM)	25 (≈ 38 µM)	300	–	–	–	–	–	–	–	> 100	> 100
NCCCC[C@@H](CN(CC(=O)NCc1cccc2ccccc12)C(=O)c1ccc2ccccc2c1)NC(=O)[C@@H](N)CCCCN	> 50	> 50	> 50	> 50	> 50	> 50	–	–	–	–	–	–	–	–	–	–
N=C(N)NCCC[C@H](N)C(=O)N[C@@H](CCCCN)C(=O)N[C@@H](Cc1ccccc1)CN(CC(=O)NCC12CC3CC(CC(C3)C1)C2)C(=O)CC12CC3CC(CC(C3)C1)C2	6.25 (≈ 7.66 µM)	6.25 (≈ 7.66 µM)	> 25	3.12 (≈ 3.82 µM)	3.12 (≈ 3.82 µM)	6.25 (≈ 7.66 µM)	250	Non-Toxic	Non-Toxic	–	–	–	–	–	–	–
NCCCC[C@H](N)C(=O)N[C@@H](Cc1ccccc1)CN(CC(=O)NCc1ccc(-c2ccccc2)cc1)C(=O)CC12CC3CC(CC(C3)C1)C2	6.25 (≈ 9.22 µM)	12.5 (≈ 18.4 µM)	12.5 (≈ 18.4 µM)	6.25 (≈ 9.22 µM)	6.25 (≈ 9.22 µM)	6.25 (≈ 9.22 µM)	160	Non-Toxic	Non-Toxic	–	–	–	–	–	–	–
